ChEMBL document CHEMBL3627703, “Synthetic, structural mimetics of the β-hairpin flap of HIV-1 protease inhibit enzyme function” (Bioorg Med Chem, 2015)
Calls of active or inactive are those of the source. The calls are words filed in the database; no cut-off is given here.

What was measured:
Protease = Protease (Human immunodeficiency virus 1, UniProt Q9YQ12); assay: Inhibition of recombinant HIV-1 protease expressed in Escherichia coli using Arg-Glu (EDANS)-Ser-Gln-Asn-Tyr-Pro-Ile-Val-Gln Lys(DABCYL)-Arg as substrate by spectrofluorometric analysis
Procedure, shortened: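 Recombinant HIV-1 PR refolded from E. coli inclusion bodies, active concentration set by active-site titration, final 30–40 nM. Assay at 25 °C in 10 mM sodium acetate, 1 M NaCl, 2% DMSO, pH 5.0. Fluorogenic substrate at 16.7 μM, inhibitor 0–200 μM (20 mM DMSO stocks). Hydrolysis followed at excitation 340 / emission 490 nm. Ki from fitting to tight-binding competitive inhibition equations.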

[1] = test system: Human immunodeficiency virus 1; assay: Antiviral activity against HIV-1 infected in human TZM-bl cells assessed as inhibition of viral replication at 50 to 100 uM by luciferase reporter assay; format: functional, organism-based
MT4 [2] = assay: Cytotoxicity against human MT4 cells assessed as viable cells at 50 uM after 3 days by tryptan blue dye assay; format: cell-based; details: mt4, 72 h
Procedure, shortened: (§1)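 MT-4 cells seeded at 2 × 10⁵ cells/ml in RPMI with 10% heat-inactivated FBS, carrying carrier alone or inhibitor at 10, 50 or 100 μM (0.25% DMSO final), 37 °C, 5% CO₂. Viable cells counted by trypan blue exclusion after three days; triplicate.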

MT4 [3] = assay: Cytotoxicity against human MT4 cells assessed as viable cells at 100 uM after 3 days by tryptan blue dye assay; format: cell-based; details: mt4, 72 h; procedure, shortened: as §1

Protease, sequence (Q9YQ12 whole entry): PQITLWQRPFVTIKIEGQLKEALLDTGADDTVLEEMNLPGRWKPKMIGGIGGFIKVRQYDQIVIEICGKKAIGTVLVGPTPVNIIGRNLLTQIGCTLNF

| SMILES | Ki (Protease) [µM] | also measured |
| --- | --- | --- |
| CC1=N[C@H](CC(C)C)C(=O)N(CC(=O)N2CCNCC2)c2cc(C(=O)O)ccc21 | > 200 | – |
| CC1=N[C@H](CC(C)C)C(=O)N(Cc2ccccc2)c2cc(C(=O)O)ccc21 | > 200 | – |
| CC1=N[C@@H](Cc2ccccc2)C(=O)N(Cc2ccc(C3CCCCC3)cc2)c2cc(C(=O)OC(C)(C)C)ccc21 | 54 | – |
| CC1=N[C@H](CC(C)C)C(=O)N(CC(C)C)c2cc(C(=O)O)ccc21 | > 200 | – |
| CC1=N[C@@H](Cc2ccccc2)C(=O)Nc2cc(C(=O)OC(C)(C)C)ccc21 | 64 | – |
| CC1=N[C@H](CC(C)C)C(=O)N(Cc2ccc(C3CCCCC3)cc2)c2cc(C(=O)OC(C)(C)C)ccc21 | 65 | – |
| CCCCCCCCCCCCCCCCNC(=O)CN1C(=O)[C@@H](CC(C)C)N=C(C)c2ccc(C(=O)OC(C)(C)C)cc21 | 165 | – |
| CC1=N[C@H](CC(C)C)C(=O)N(Cc2ccncc2)c2cc(C(=O)OC(C)(C)C)ccc21 | > 200 | – |
| CC1=N[C@H](CC(C)C)C(=O)N(Cc2ccc(-c3ccccc3)cc2)c2cc(C(=O)OC(C)(C)C)ccc21 | 62 | – |
| CC1=N[C@H](CC(C)C)C(=O)N(CC(=O)NCCc2ccccc2)c2cc(C(=O)OC(C)(C)C)ccc21 | 95 | – |
| CC1=N[C@@H](C)C(=O)N(Cc2ccc(C3CCCCC3)cc2)c2cc(C(=O)O)ccc21 | 56 | – |
| CCCCCCCCCCNC(=O)CN1C(=O)[C@@H](CC(C)C)N=C(C)c2ccc(C(=O)O)cc21 | 11 | inhibition [1]: Active; Activity (MT4 [2]): Non-toxic; Activity (MT4 [3]): Toxic |
| CC1=N[C@@H](C)C(=O)N(Cc2ccc(C3CCCCC3)cc2)c2cc(C(=O)OC(C)(C)C)ccc21 | 88 | – |
| CC1=NCC(=O)N(Cc2ccc(C3CCCCC3)cc2)c2cc(C(=O)OC(C)(C)C)ccc21 | 169 | – |
| CC1=N[C@H](CC(C)C)C(=O)N(CC(C)C)c2cc(C(=O)OC(C)(C)C)ccc21 | 89 | – |
| CC1=N[C@H](Cc2ccccc2)C(=O)Nc2cc(C(=O)O)ccc21 | > 200 | – |
| CC1=N[C@@H](Cc2ccccc2)C(=O)Nc2cc(C(=O)O)ccc21 | > 200 | – |
| CC1=N[C@@H](CC(C)C)C(=O)N(Cc2ccc(C3CCCCC3)cc2)c2cc(C(=O)OC(C)(C)C)ccc21 | 76 | – |
| CC1=N[C@H](CC(C)C)C(=O)N(CC(=O)OC(C)(C)C)c2cc(C(=O)OC(C)(C)C)ccc21 | 119 | – |

| SMILES | Ki (Protease) [µM] | also measured |
| --- | --- | --- |
| CC1=N[C@@H](CC(C)C)C(=O)Nc2cc(C(=O)OC(C)(C)C)ccc21 | 193 | – |
| CCC(C)[C@@H]1N=C(C)c2ccc(C(=O)O)cc2NC1=O (single isomer, unassigned) | 158 | – |
| CC1=N[C@H](Cc2ccccc2)C(=O)N(Cc2ccc(C3CCCCC3)cc2)c2cc(C(=O)O)ccc21 | 72 | – |
| CC1=N[C@H](Cc2ccccc2)C(=O)Nc2cc(C(=O)OC(C)(C)C)ccc21 | 88 | – |
| CC1=N[C@H](Cc2ccccc2)C(=O)N(Cc2ccc(C3CCCCC3)cc2)c2cc(C(=O)OC(C)(C)C)ccc21 | 131 | – |
| CC1=N[C@H](CC(C)C)C(=O)Nc2cc(C(=O)O)ccc21 | > 200 | – |
| CC1=NCC(=O)Nc2cc(C(=O)OC(C)(C)C)ccc21 | > 200 | – |
| CC1=N[C@H](CC(C)C)C(=O)Nc2cc(C(=O)OC(C)(C)C)ccc21 | > 200 | – |
| CC1=N[C@H](CC(C)C)C(=O)N(CC(=O)N2CCN(C(=O)OCC3c4ccccc4-c4ccccc43)CC2)c2cc(C(=O)O)ccc21 | 49 | – |
| CC1=N[C@@H](C)C(=O)Nc2cc(C(=O)OC(C)(C)C)ccc21 | > 200 | – |
| CC1=N[C@H](CC(C)C)C(=O)N(CC(=O)NCCc2ccccc2)c2cc(C(=O)O)ccc21 | 75 | – |
| CCCCCCCCCCNC(=O)CN1C(=O)[C@@H](CC(C)C)N=C(C)c2ccc(C(=O)OC(C)(C)C)cc21 | > 200 | – |
| CCCCCCNC(=O)CN1C(=O)[C@@H](CC(C)C)N=C(C)c2ccc(C(=O)O)cc21 | 75 | – |
| CCCCCCCCCCCCCCCCNC(=O)CN1C(=O)[C@@H](CC(C)C)N=C(C)c2ccc(C(=O)O)cc21 | 11 | inhibition [1]: Active; Activity (MT4 [2]): Toxic; Activity (MT4 [3]): Toxic |
| CC1=NCC(=O)N(Cc2ccc(C3CCCCC3)cc2)c2cc(C(=O)O)ccc21 | 85 | – |
| CC1=N[C@H](CC(C)C)C(=O)N(Cc2ccc(C(C)(C)C)cc2)c2cc(C(=O)O)ccc21 | 46 | – |
| CC1=N[C@H](CC(C)C)C(=O)N(Cc2ccccc2)c2cc(C(=O)OC(C)(C)C)ccc21 | > 200 | – |
| CC1=N[C@H](CC(C)C)C(=O)N(CC(=O)O)c2cc(C(=O)O)ccc21 | > 200 | – |
| CC1=NCC(=O)Nc2cc(C(=O)O)ccc21 | 199 | – |

| SMILES | Ki (Protease) [µM] | also measured |
| --- | --- | --- |
| CC1=N[C@@H](C)C(=O)Nc2cc(C(=O)O)ccc21 | > 200 | – |
| CCC(C)[C@@H]1N=C(C)c2ccc(C(=O)OC(C)(C)C)cc2NC1=O (single isomer, unassigned) | > 200 | – |
| CC1=N[C@H](CC(C)C)C(=O)N(Cc2ccncc2)c2cc(C(=O)O)ccc21 | > 200 | – |
| CC1=N[C@H](CC(C)C)C(=O)N(Cc2ccc(C3CCCCC3)cc2)c2cc(C(=O)O)ccc21 | 19 | inhibition [1]: Active; Activity (MT4 [2]): Non-toxic; Activity (MT4 [3]): Toxic |
| CC1=N[C@@H](CC(C)C)C(=O)N(Cc2ccc(C3CCCCC3)cc2)c2cc(C(=O)O)ccc21 | 27 | – |
| CC(C)C[C@H]1N=C(c2ccccc2)c2ccc(C(=O)OC(C)(C)C)cc2N(Cc2ccc(C3CCCCC3)cc2)C1=O | 88 | – |
| CC1=N[C@H](CC(C)C)C(=O)N(CC(=O)N2CCN(C(=O)OCc3ccccc3)CC2)c2cc(C(=O)O)ccc21 | 81 | – |
| CC1=N[C@H](CC(C)C)C(=O)N(Cc2ccc(C(C)(C)C)cc2)c2cc(C(=O)OC(C)(C)C)ccc21 | 147 | – |
| CCC(C)[C@@H]1N=C(C)c2ccc(C(=O)O)cc2N(Cc2ccc(C3CCCCC3)cc2)C1=O (single isomer, unassigned) | 53 | – |
| CC1=N[C@@H](CC(C)C)C(=O)Nc2cc(C(=O)O)ccc21 | > 200 | – |
| CC1=N[C@@H](Cc2ccccc2)C(=O)N(Cc2ccc(C3CCCCC3)cc2)c2cc(C(=O)O)ccc21 | 47 | – |
| CC1=N[C@H](CC(C)C)C(=O)N(CC(=O)N2CCN(C(=O)OCc3ccccc3)CC2)c2cc(C(=O)OC(C)(C)C)ccc21 | > 200 | – |
| CC1=N[C@H](CC(C)C)C(=O)N(CC(=O)N2CCN(C(=O)OCC3c4ccccc4-c4ccccc43)CC2)c2cc(C(=O)OC(C)(C)C)ccc21 | > 200 | – |
| CCC(C)[C@@H]1N=C(C)c2ccc(C(=O)OC(C)(C)C)cc2N(Cc2ccc(C3CCCCC3)cc2)C1=O (single isomer, unassigned) | 108 | – |
| CC1=N[C@H](CC(C)C)C(=O)N(Cc2ccc(-c3ccccc3)cc2)c2cc(C(=O)O)ccc21 | 21 | inhibition [1]: Active; Activity (MT4 [2]): Non-toxic; Activity (MT4 [3]): Toxic |
| CC1=N[C@H](CC(C)C)C(=O)N(CC(=O)N2CCN(C(=O)OC(C)(C)C)CC2)c2cc(C(=O)OC(C)(C)C)ccc21 | 143 | – |
| CCCCCCNC(=O)CN1C(=O)[C@@H](CC(C)C)N=C(C)c2ccc(C(=O)OC(C)(C)C)cc21 | > 200 | – |
| CC(C)C[C@H]1N=C(c2ccccc2)c2ccc(C(=O)O)cc2N(Cc2ccc(C3CCCCC3)cc2)C1=O | 68 | – |
